Holding throughout (settings): in vivo
Series [1] concerns Homo sapiens. As to the kind of experiment: Renal clearance in human with creatinine clearance of => 80 ml/min assessed as RO4957463 level at 1500 mg, iv administered as single dose after 24 hrs. In kind it is ADME, organism-based, Kidney. An outline of the steps:
(§1)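 Single 1,500 mg i.v. infusion over 60 min, with 8 subjects per renal-function group (CL_CR by Cockcroft-Gault at screening). Urine was collected at 0–6, 6–12 and 12–24 h, volume and pH recorded, and aliquots mixed 1:1 with 0.5 M MOPS. Samples were frozen at −70°C, protected from light, and assayed by a validated method. CL_R = A_e24/AUC₂₄.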

The test system of series [2] is Homo sapiens. In words: Renal clearance in human with creatinine clearance of 50-79 ml/min assessed as RO4957463 level at 1500 mg, iv administered as single dose after 24 hrs. In kind it is ADME, organism-based, Kidney. An outline of the steps: as §1
The subject of series [3] is Homo sapiens. As to the kind of experiment: Renal clearance in human with creatinine clearance of 30-49 ml/min assessed as RO4957463 level at 1500 mg, iv administered as single dose after 24 hrs. In kind it is ADME, organism-based, Kidney. An outline of the steps:
(§2)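 After a single 1,500 mg i.v. infusion over 60 min, urine was collected 0–6, 6–12 and 12–24 h post-dose, with volume and pH recorded. Aliquots were mixed 1:1 with 0.5 M MOPS, protected from light and frozen at −70°C. Parent and metabolite were assayed by a validated method. CLR = Ae24/plasma AUC24. n = 8 per group, mean ± SD.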

The subject of series [4] is Homo sapiens. As to the kind of experiment: Renal clearance in human with creatinine clearance of =< 30 ml/min assessed as RO4957463 level at 1500 mg, iv administered as single dose after 24 hrs. In kind it is ADME, organism-based, Kidney. An outline of the steps:
as §1

The test system of series [5] is Homo sapiens. As to the kind of experiment: Drug excretion in human with creatinine clearance of => 80 ml/min assessed as RO4957463 level at 1500 mg, iv administered as single dose after 24 hrs. In kind it is ADME, organism-based. An outline of the steps:
as §2

For series [6], the system named is Homo sapiens. In words: Drug excretion in human with creatinine clearance of 50-79 ml/min assessed as RO4957463 level at 1500 mg, iv administered as single dose after 24 hrs. In kind it is ADME, organism-based. An outline of the steps:
as §2

The subject of series [7] is Homo sapiens. As to the kind of experiment: Drug excretion in human with creatinine clearance of 30-49 ml/min assessed as RO4957463 level at 1500 mg, iv administered as single dose after 24 hrs. In kind it is ADME, organism-based. The procedure, abridged:
as §2

For series [8], the system named is Homo sapiens. As to the kind of experiment: Drug excretion in human with creatinine clearance of =< 30 ml/min assessed as RO4957463 level at 1500 mg, iv administered as single dose after 24 hrs. In kind it is ADME, organism-based. The procedure, abridged:
as §2

Series [9] has as its system Homo sapiens. In words: Dose normalized excretion in human with creatinine clearance of => 80 ml/min assessed as RO4957463 level at 1500 mg, iv administered as single dose after 24 hrs. In kind it is ADME, organism-based. The procedure, abridged: as §2
The test system of series [10] is Homo sapiens. In words: Dose normalized excretion in human with creatinine clearance of 50-79 ml/min assessed as RO4957463 level at 1500 mg, iv administered as single dose after 24 hrs. In kind it is ADME, organism-based. An outline of the steps:
as §2

Series [11] deals with Homo sapiens. As to the kind of experiment: Dose normalized excretion in human with creatinine clearance of 30-49 ml/min assessed as RO4957463 level at 1500 mg, iv administered as single dose after 24 hrs. In kind it is ADME, organism-based. The procedure, abridged: as §2
In series [12] the test system is Homo sapiens. As to the kind of experiment: Dose normalized excretion in human with creatinine clearance of =< 30 ml/min assessed as RO4957463 level at 1500 mg, iv administered as single dose after 24 hrs. In kind it is ADME, organism-based. The procedure, abridged:
as §2

`C[C@@H]1[C@H]([C@H](C(=O)O)[C@@H](C)O)N=C(C(=O)O)[C@H]1S[C@H]1C[C@@H](C(=O)N2CC[C@H](NC(=O)CNC(=N)N)C2)N(C)C1`: the CL_renal was determined as 13.2 L/h with Homo sapiens [1], 8.27 L/h with Homo sapiens [2], 3.91 L/h in the series on Homo sapiens [3] and 1.01 L/h with Homo sapiens [4]. Besides, the Activity was found to be 240 mg in the series with Homo sapiens [5]; 279 mg in the series on Homo sapiens [6]; 281 mg with Homo sapiens [7]; 194 mg in the series with Homo sapiens [8]; 16% with Homo sapiens [9]; 18.6% in the series on Homo sapiens [10]. Moreover, the Activity in the series with Homo sapiens [11] is reported as 18.7%; in the series on Homo sapiens [12], 13.1%.

Source of the values: ChEMBL document CHEMBL1275441, “Effect of impaired renal function on the pharmacokinetics of tomopenem (RO4908463/CS-023), a novel carbapenem” (Antimicrob Agents Chemother, 2008).
